Compound activity (PubChem)
The list is not random: actives were taken first. Their share in the collection is about 4.3%.
RAM network inh: blocks the yeast RAM network | S. cerevisiae dse1pr::URA3 reporter, 5-FOA growth OD615, 2 d; analog-sensitive cbk1-as2 kinase mutant strain | inhibition, % at 50 µM | 190,000 compounds, 1.8% hits | AID 868;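 active = inhibition above a set limit, 3 SD over mean compound inhibition, cut at about 8.4% in these data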;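 note: 0% = DMSO-only wells with no growth and 100% = 10 µM 1-NA-PP1 full growth; inhibition rescues growth on 5-FOA so higher OD means more RAM inhibition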
WT yeast gro inh: growth inhibition of WT yeast, mitochondrial fusion screen. AID 1362. inhibition, % at 10 µM. 190,000 compounds, 2.1% hits. mitochondrial fusion phenotypic screen, WT strain; in the data active = inhibition above about 58%; tested in S. cerevisiae
Yeast life ext: yeast lifespan extension; inhibition of the nicotinamide effect, % at 10 µM; AID 775; 130,000 compounds, 0.68% hits; S. cerevisiae growth with nicotinamide, OD615; deaD strain in restrictive glucose medium;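 active = inhibition above a set limit, placed 3 SD over the median of all compounds, cut at about 26% in these data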;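 note: 0% = nicotinamide-treated wells and 100% = cells grown without nicotinamide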
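Assay system: DeaD-strain S. cerevisiae. Medium: CSMM-D glucose medium, restrictive. Reagent: nicotinamide, 1.5 mM, co-present with compound. Compound: 10 µM single point, 0.25% DMSO. Schedule: culture preincubation 4 h, compound exposure 48 h, both 30 °C. Detection: absorbance at 615 nm.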
BB579 growth dn: chemicals that inhibit yeast BB579 growth in restrictive medium (lifespan-shortening candidates). S. cerevisiae BB579 growth, OD615, 48 h. inhibition, % at 10 µM. 140,000 compounds, 0.51% hits. AID 804;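 active = inhibition above a set limit, 3 SD over the mean compound inhibition, cut at about 44% in these data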
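System: DeaD yeast strain BB579; buffer or medium: CSMM-D dextrose restrictive medium; technique: OD at 615 nm; schedule: 4 h cell preincubation, 48 h compound exposure, 30 °C humidified; doses: single 10 µM dose; controls: amphotericin B 10 µg/mL, positive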
Starred values were filed as active, the others as inactive; . = not tested or not shown.

SMILES	RAM network inh	WT yeast gro inh	Yeast life ext	BB579 growth dn
Clc1nssc1=Nc1ccc(Br)cc1	2.0	71.3*	.	.
Cc1cc(C)n(/N=C/c2cc([N+](=O)[O-])ccc2O)c(=O)c1	-1.3	-28.2	.	.
CCOc1cc(N2CCOCC2)c(OCC)cc1NC(=O)c1ccc(OC(C)C)cc1	8.8*	1.1	.	.
C=CCN=c1scc(-c2ccc(F)cc2)n1/N=C/c1ccccn1	1.3	38.8	-6.0	-44.9
Cc1nn(Cc2ccccc2)c(C)c1NC(=O)Cn1nc([N+](=O)[O-])c(Cl)c1C	-0.1	0.4	-3.7	-21.0
CCN(C(=O)c1cnc(N2CCN(c3ncccn3)CC2)c2ccccc12)c1cccc(Cl)c1	-0.3	62.8*	10.6	-41.1
COc1cc(NC2c3ncccc3C(=O)N2Cc2ccco2)cc(OC)c1OC (centres undefined)	1.9	-0.6	.	.
CN(C)S(=O)(=O)c1ccc(C(=O)Nc2nc(-c3cc4ccccc4o3)cs2)cc1	3.3	9.8	28.0*	-56.5
COc1ccc(NC(=O)c2cc(S(=O)(=O)NCC3COc4ccccc4O3)ccc2F)cc1 (centres undefined)	2.5	18.8	1.1	-15.6
O=C(/C=C/c1ccc(Cl)cc1Cl)N(Cc1ccc(Cl)cc1)C1CCS(=O)(=O)C1 (centres undefined)	5.7	59.4*	0.2	-39.8
CCn1ncc(CN2CCCC(CNC(=O)c3ccc(F)cc3)C2)c1C (centres undefined)	2.0	1.8	.	.
Cc1cc(C)cc(NC(=S)Nc2cccc3cnccc23)c1	1.3	65.0*	.	.
Cc1cc(OCc2cccc(Cl)c2)c(C)cc1CN1CCOCC1	-0.2	70.4*	.	.
CCCNC(=O)CN(C1CCCCC1)S(C)(=O)=O	0.1	0.0	-3.8	-45.3
Cc1ccc(S(=O)(=O)N(C)C)cc1NC(=S)N1CCCCC1CO (centres undefined)	1.3	-7.5	.	.
CCOC(=O)c1c(N)sc(C(O)(C(F)(F)F)C(F)(F)F)c1-c1ccccc1	-0.7	96.8*	-3.3	1.2
C/C(=N\Nc1cccc(Cl)c1)c1ccc(-n2ccnc2)cc1	-1.3	66.1*	-8.6	-46.0
COc1ccc(C2=CC(c3ccc(OC)c(OC)c3)NC(=S)N2)cc1 (centres undefined)	0.8	-2.3	-4.1	-32.0
O=C1OCCC1Sc1nnc(-c2ccco2)n1-c1ccccc1 (centres undefined)	-1.0	-14.4	.	.
S=C1NC2(CCCCC2)Cc2ccccc21	0.8	68.6*	0.9	-35.0
NC(=O)c1cccc(S(=O)(=O)N2CCCCC2)c1	-1.1	-0.1	-3.6	-8.1
COc1ccc2cc(CCNC(=O)c3ccc(Br)o3)c(=O)[nH]c2c1	5.8	-8.0	7.3	-10.1
O=C(c1cccs1)N1N=C(c2ccc(O)cc2)CC1c1ccccc1 (centres undefined)	3.9	14.4	1.8	-19.2
Cc1ccc(OCC(=O)Nc2ccc(CN3CCCCC3)cc2)c(C)c1	2.5	12.4	.	.
CCC(C)NC(=O)/C=C1\Sc2ccccc2NC1=O (centres undefined)	2.3	1.8	2.0	-17.2
SMILES	RAM network inh	WT yeast gro inh	Yeast life ext	BB579 growth dn
O=C(OC1CCCCC1)c1ccc(NC(=O)c2ccco2)cc1	0.6	71.2*	-16.3	-26.6
COc1cnc(-c2ccccn2)nc1Oc1ccc(Cl)c2ccccc12	-1.9	-5.0	-19.4	-2.7
COc1ccc(NC(=O)c2cccc(S(=O)(=O)Nc3ccc(Br)cc3)c2)cn1	2.0	26.7	-3.2	-9.2
CCOC(=O)c1ccccc1NS(=O)(=O)c1ccc(OCC)cc1	6.4	45.2	-10.7	-37.6
c1ccc(-c2noc(-c3ccccc3-c3ccccc3)n2)cc1	1.9	71.6*	-14.8	-12.3
CNC(=S)N(Cc1ccc(OC)cc1)Cc1cc2ccc(C)cc2[nH]c1=O	5.7	-10.2	.	.
Oc1ccc(N=Nc2c(O)ccc3ccccc23)cc1	5.4	98.3*	-5.8	-31.6
c1ccc(SCCc2ccncc2)cc1	2.2	-11.3	10.8	-39.6
COc1ccc(Cl)cc1-c1nc(SCC(=O)NC(C)C(C)C)n[nH]1 (centres undefined)	2.8	6.0	.	.
CC(=O)N1N=C(c2ccc(C)cc2)OC1c1ccc(Br)cc1 (centres undefined)	2.6	63.5*	.	.
CCN1N=C(c2cc(Cl)sc2Cl)CSC1=O	0.3	22.7	.	-32.4
COC(=O)c1ccc(-c2ccco2)n1Cc1ccccc1Cl	0.0	-5.0	-11.8	-11.1
COc1ccc(-c2nc3ccccc3c(=O)n2CCN2CCOCC2)cc1	1.2	-11.9	2.7	-43.4
Cc1ccc(NC(=S)NCCSc2ccc(Cl)cc2)c(C)c1	10.9*	73.3*	1.0	42.5
Cc1ccc(S(=O)(=O)N(C)c2cc(S(=O)(=O)Nc3ccncc3)c(C)cc2C)cc1	1.6	-7.6	5.2	-36.4
CCn1nc(C)c(C(=O)Nc2cc(Oc3cc(C)cc(C)c3)cc([N+](=O)[O-])c2)c1C	2.1	68.7*	-5.2	-29.5
CCOC(=O)Cc1csc(NC(=O)C(NC(=O)C2CCCCC2)C(C)C)n1 (centres undefined)	2.0	14.5	.	.
Cn1cc(CNC(=O)c2cc(-c3ccc(Br)cc3)nc3ccccc23)cn1	8.8*	-4.9	.	.
Oc1nc(Nc2ccc(Cl)cc2Cl)sc1/C=C1\C=Nc2ccccc21	6.9	83.0*	-4.8	12.1
COc1cc(OC)cc(-c2nc3ccccc3c(=O)n2OC(=O)c2ccccc2C)c1	5.5	-4.0	61.1*	-11.6
C=CCN1C(=O)C(C)(C)N(C(C)=O)c2ccccc21	2.3	-4.7	28.3*	-30.8
O=C(Nc1ccc2c(c1)OCO2)C1CCCN1C(=O)NCc1ccccc1 (centres undefined)	3.1	-7.1	57.0*	-30.6
CCCCN(CCCC)c1ccc(C(=O)c2ccccc2C(=O)O)c(O)c1	4.0	2.6	34.1*	-41.3
O=C(CCC1CCCC1)c1c(O)c2ccccc2oc1=O	0.3	4.6	32.5*	-6.7
CN(C)S(=O)(=O)c1ccc(C(=O)OCC(=O)NCc2ccco2)cc1	1.9	4.6	.	.
SMILES	RAM network inh	WT yeast gro inh	Yeast life ext	BB579 growth dn
CCOc1ccc(C(C)=O)cc1COc1ccc(-n2cnnn2)cc1	8.7*	-13.5	-19.8	-26.7
CCCc1ccc(Oc2cn[nH]c2-c2ccc(O)c(C)c2O)cc1	0.5	82.7*	-15.0	99.6*
Cn1cc(CNC(=O)c2cc(-c3ccccc3)nc3ccc(Br)cc23)cn1	3.5	7.9	-4.5	-51.4
COc1ccc(-c2csc(Nc3ncccc3C)n2)cc1	0.5	75.7*	.	-0.5
CC[n+]1ccc(/C=C/c2ccc(N(C)C)cc2)c2ccccc21	3.2	86.6*	.	.
CCC(NS(=O)(=O)c1c(C)[nH]c(=O)[nH]c1=O)C12CC3CC(CC(C3)C1)C2 (centres undefined)	0.0	63.8*	-7.8	-38.0
COc1ccc(OC)c(NC(=O)c2ccccc2SC)c1	3.2	21.9	-33.0	-40.5
CC(NC(=O)Nc1ccc(Cl)cc1)C(c1cccs1)N1CCOCC1 (centres undefined)	0.5	-4.0	-6.5	48.5*
